Values after ≈ are worked out from the molar mass of the structure shown.
What was measured:
[1] = Mouse liver microsomal stability; assay type: in vitro ADME; settings: 0.5 μM compound, 0.5 mg/mL microsomes; compared with VY-3-249
In short: (§1)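 Incubations: 0.5 μM compound, 0.5 mg/mL liver microsomes, NADPH-regenerating system, potassium phosphate pH 7.4. Timed aliquots quenched in acetonitrile with internal standard; no-cofactor controls run. LC-MS/MS analyte/internal-standard peak-area ratios. Elimination constant fitted by nonlinear regression; t1/2 from k = 0.693/t1/2. CLint scaled with 48 (mouse) or 39.7 (human) mg protein/g liver. n = 1.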

[2] = Pharmacokinetic analysis in CD-1 mice; assay type: in vivo, mouse; settings: oral gavage 30 mg/kg, intravenous 2 mg/kg, intraperitoneal 10 mg/kg
In short: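 Formulation: 10% DMSO, 10% Solutol, 80% PBS. Dosing in CD-1 mice based on 28 g average weight. Three mice per time point; trunk blood collected into K2-EDTA and kept on wet ice until centrifugation. Plasma extracted in acetonitrile/water with tolbutamide internal standard, centrifuged, supernatant analysed by LC-MS. Mean ± S.D.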

[3] = Human liver microsomal stability; assay type: in vitro ADME; settings: 0.5 μM compound, 0.5 mg/mL microsomes; compared with VY-3-249
In short: as §1

recombinant human ACSS2 = recombinant human ACSS2 (Homo sapiens, UniProt Q9NR19); experiment: TranScreener AMP biochemical assay of ACSS2 activity; settings: ratio of IC50 values
In short: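 Recombinant human ACSS2 at 3 nM in 30 mM HEPES pH 7.4, 140 mM NaCl, 2 mM MgCl2, 2 mM DTT, 0.005% Brij35. Test compound serially diluted in DMSO. Final substrates: 5 mM acetate, 50 μM ATP, 5 μM CoA; 120 min incubation. AMP detected by Tb-anti-AMP antibody/tracer TR-FRET after 30 min. Percent inhibition normalized to no-enzyme (100%) and DMSO (0%) wells; IC50 curves fitted from replicates.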

[4] = tested on: cytosolic AcCoA metabolism (UDP-GlcNAc); experiment: 13C2-acetate labeling of UDP-GlcNAc in cells; assay type: cell-based
In short: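 Cells grown 24 h in serum-like modified Eagle's medium (SMEM) with 0.1 mM uniformly labeled 13C2-acetate. Conditions were normoxia with 10% dialyzed FBS (N10) or 1% O2 hypoxia with 1% dialyzed FBS (H1). Vehicle or test compound present. Cells washed in ice-cold PBS and extracted with methanol/acetonitrile/water (5:3:2) at 4°C for 5 min. Cleared extracts analysed by HILIC LC-MS on a Q Exactive HF-X.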

SKBr3 cells = experiment: Growth of SKBr3 cells; assay type: cell-based, human; settings: SKBr3, 10 μM, 72 hours, H1 conditions, 200 μM sodium acetate
MDA-MB-468 tumors = experiment: MDA-MB-468 tumor xenograft growth; assay type: in vivo, mouse; settings: MDA-MB-468 (ACSS2 high), 100 mpk daily PO
In short: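 Female NSG mice, 5–6 weeks old, received subcutaneous PBS:Matrigel grafts: BT474 at 1×10^6 (with a 60-day 17β-estradiol pellet at the neck), MDA-MB-468 at 5×10^6, or WHIM12 PDX cells at 2×10^6. Once tumors established, mice were randomized to daily IP or oral gavage. Arms: vehicle (10% DMSO, 20% solutol, 70% water with 0.5% Tween20) or 100 mg/kg test compound. Calipers thrice weekly; volume (L × W²)/2.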

Brpkp110 cells [5] = experiment: 13C2-acetate labeling of palmitate in Brpkp110 cells; assay type: cell-based, mouse; settings: Brpkp110, N10 and H1, 24 hr, 100 μM 13C2-acetate
In short: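 Cells labeled 24 h with 100 μM 13C2-acetate in SMEM under N10 (normoxia, 10% dialyzed FBS) or H1 (1% O2, 1% dialyzed FBS). Vehicle or test compound present; for BT474 in H1, a 10-fold dilution series. Lipids extracted with methanol/chloroform/PBS, saponified in 0.3 M KOH/90% methanol at 70°C for 1 h, then hexane-extracted. Palmitate labeling read by C18 reverse-phase LC-MS. n = 3, mean ± S.D.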

[6] = Body weight in tumor xenograft studies; assay type: in vivo, mouse; settings: 100 mg/kg daily IP or oral gavage vs vehicle
In short: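 Female NSG mice, 5–6 weeks old, carried subcutaneous tumours in PBS:Matrigel (BT474 with a 17β-estradiol pellet; MDA-MB-468, WHIM12, A7C11, Brpkp110) or BT474 mammary fat-pad orthografts. After tumour establishment, mice were randomized and dosed daily by IP injection or oral gavage. Groups received vehicle (10% DMSO, 20% solutol, 70% water containing 0.5% Tween20) or test compound at 100 mg/kg.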

[7] = tested on: BT474, MDA-MB-468, and WHIM12 tumors; experiment: Heavy acetate stable isotope tracing in tumors; assay type: in vivo, mouse
In short: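 Tumor-bearing mice received 2% D3- or 13C2-acetate in drinking water for two days, plus a 2 g/kg IP heavy-acetate bolus 90 min before sacrifice. Tumors excised under anesthesia and flash-frozen. Extraction at 40 mg/mL in methanol/acetonitrile/water (5:3:2) by bead homogenization, cleared twice. Citrate labeling analysed by HILIC LC-MS.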

sgACSS2 Brpkp110 tumors = experiment: sgACSS2 Brpkp110 tumor growth in mice; assay type: in vivo, mouse; settings: sgACSS2 Brpkp110 (ACSS2 knockout) tumors
In short: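 Parental or CRISPR-Cas9 sgAcss2 cells (lentiviral, blasticidin-selected pools) implanted subcutaneously into 5–6-week-old female NSG mice in PBS:Matrigel: A7C11 at 5×10^5, Brpkp110 at 5×10^5. Calipers read tumors three times weekly. Volume = (L × W²)/2, L being the longer measurement; not blinded.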

Brpkp110 cells [8] = experiment: 13C6-glucose dependent palmitate synthesis in Brpkp110 cells; assay type: cell-based, mouse; settings: Brpkp110, normoxia, 10% dialyzed FBS
In short: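 Cells grown 4 h under normoxia in SMEM with 10% dialyzed FBS and 5.5 mM uniformly labeled 13C6-glucose. Lipids extracted with methanol/chloroform/PBS and saponified in 0.3 M KOH in 90% methanol at 70°C for 1 h. Fatty acids recovered into hexane and palmitate labeling measured by C18 reverse-phase LC-MS.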

Water solubility in PBS = assay type: physicochemical; settings: PBS buffer, pH 7.4
In short: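 10 mg test compound in 1 mL PBS pH 7.4, sonicated 30 min, vortexed 30 min at low speed, then left 16–24 h at room temperature. Filtered (0.22 μm) and 10-fold serially diluted in triplicate in ACN:water (1:1). Internal standard added; LC-MS/MS quantitation against a five-standard calibration curve.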

Sequence of recombinant human ACSS2 (Q9NR19 whole entry): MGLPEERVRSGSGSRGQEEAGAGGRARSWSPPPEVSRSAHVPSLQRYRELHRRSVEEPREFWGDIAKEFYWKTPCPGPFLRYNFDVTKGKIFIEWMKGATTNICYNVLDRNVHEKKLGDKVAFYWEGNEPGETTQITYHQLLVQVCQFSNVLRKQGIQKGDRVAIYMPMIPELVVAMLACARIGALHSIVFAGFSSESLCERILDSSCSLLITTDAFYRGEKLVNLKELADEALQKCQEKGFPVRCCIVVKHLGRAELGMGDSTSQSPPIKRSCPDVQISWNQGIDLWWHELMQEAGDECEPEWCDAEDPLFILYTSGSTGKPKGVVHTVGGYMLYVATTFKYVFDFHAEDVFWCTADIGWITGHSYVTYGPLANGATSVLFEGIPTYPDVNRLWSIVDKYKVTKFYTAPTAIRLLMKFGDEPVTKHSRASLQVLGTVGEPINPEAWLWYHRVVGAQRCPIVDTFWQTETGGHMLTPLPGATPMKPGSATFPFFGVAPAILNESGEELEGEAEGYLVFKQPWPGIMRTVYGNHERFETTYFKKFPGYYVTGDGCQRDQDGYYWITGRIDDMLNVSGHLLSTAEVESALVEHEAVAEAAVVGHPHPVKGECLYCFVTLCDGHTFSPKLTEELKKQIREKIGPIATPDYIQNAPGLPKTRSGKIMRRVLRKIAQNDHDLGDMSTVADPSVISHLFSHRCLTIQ

CCn1c(C(O)(c2ccccc2)c2ccccc2)nc2ccc(C(=O)NC[C@@H](C)O)cc21 [VY-3-135, (R)-1-ethyl-2-(hydroxydiphenylmethyl)-N-(2-hydroxypropyl)-1H-benzo[d]imidazole-6-carboxamide]
stability in mouse liver microsomal assay [1]: superior stability
absorption [2]: completely absorbed by all routes of administration
exposure [2]: good exposure
stability in human liver microsomal assay [3]: superior stability
potency relative to VY-3-249 (recombinant human ACSS2): ~30 fold
incorporation of 13C2-acetate into UDP-GlcNAc [4]: blocked incorporation
cell growth (SKBr3 cells): modest growth inhibition
tumor growth (MDA-MB-468 tumors): repressed
acetate dependent labeling of palmitate by 13C2-acetate (Brpkp110 cells [5]): efficiently blocked
body weight [6]: No significant differences in body weight
D3-acetate labeling of citrate in MDA-MB-468 tumors ([7]; MDA-MB-468 tumors): increase in D3-acetate labeling of citrate
D3-acetate or 13C2-acetate labeling of citrate in tumors ([7]; readout of ACSS1): did not observe any inhibitory effect
tumor growth (sgACSS2 Brpkp110 tumors): no further effect on tumor growth
13C6-glucose dependent palmitate synthesis (Brpkp110 cells [8]): did not affect
solubility (Water solubility in PBS): 21.7 µM (≈ 9.32 µg/mL)

Reference: paper PMC8026699 (Cancer research, 2021)
